Here are results for seven molecules from publication PMC5510570 (The Journal of organic chemistry, 2017).

pIC50: −log10 of the molar value. “Also recorded” adds a separate entry of the source.

Holding throughout (assay type): cell-based
Data set [1] relates to human HEp2 cells. Briefly: Dark cytotoxicity. The following applies: read-out: Dark toxicity IC50, in the dark, up to 200 μM, incubated overnight. The essentials:
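HEp2 cells kept in 50:50 DMEM:AMEM with 5% FBS and 1% penicillin/streptomycin, seeded at 7500 per well and grown 48 h. Dosed at 0, 6.25, 12.5, 25, 50, 100 and 200 μM final, diluted from DMSO stock, overnight at 37°C, 5% CO₂. Washed with PBS, then 20% CellTiter Blue medium for 4 h, read at 570/615 nm. Untreated set to 100%, 0.2% saponin to 0%.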

In data set [2] the test system is human HEp2 cells. Briefly: Phototoxicity. To be noted: for pIC50: read-out: Phototoxicity IC50, 1.5 J/cm^2 light dose, up to 100 μM. Summed up: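 HEp2 cells were grown in 50:50 DMEM:AMEM with 5% FBS and 1% penicillin/streptomycin, plated at 7500 cells/well and grown 48 h. Cells were loaded 24 h with test compound at 0–100 μM (from 32 mM DMSO stock), washed with PBS and given fresh medium. They were irradiated 20 min with a 600 W water-filtered halogen lamp (~1.5 J/cm²) and incubated 24 h. Viability was read with 20% CellTiter Blue (4 h, 570/615 nm), normalized to untreated (100%) and 0.2% saponin (0%).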

Data set [3] has as its system human HEp2 cells. The data set is described as follows: Time-dependent cellular uptake. To be noted: for Cellular uptake at 24 h: 10 μM compound; for Cellular uptake (in words): 0-24 h. The essentials: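 HEp2 cells, cultured and plated as for cytotoxicity, were exposed to 10 μM test compound for 0, 1, 2, 4, 8 and 24 h. Cells were PBS-washed and lysed in 0.25% Triton X-100/PBS, and fluorescence was read at 485/590 nm against a compound standard curve (0.3125–10 μM). Cell number was measured by CyQuant against a 10⁴–10⁵ cell standard curve. Uptake was expressed as nM compound per cell.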

Regarding “8-(4-Cyanophenyl)-3,5-di(4-methoxyphenyl)-2,6-dithienyl-BODIPY [BODIPY 7]”, the pIC50 was < 3.70 in data set [1] and < 4.00 in data set [2]. In data set [3], the “Cellular uptake at 24 h” value came to 0.12±0.01 nM/cell.
Consider “3,5,8-Triphenyl-2,6-dithienyl-BODIPY [BODIPY 3]”, for which the pIC50 was < 3.70 in data set [1] and < 4.00 in data set [2]. The “Cellular uptake at 24 h” value in data set [3] was 0.14±0.01 nM/cell. In addition, the “Cellular uptake (in words)” value in data set [3] (10 μM) is “very low uptake”.
On to “8-(4-Benzyloxycarbonylphenyl)-3,5-di(4-methoxyphenyl)-2,6-dichloro-BODIPY [BODIPY 6a]”, for which the pIC50 is < 3.70 in data set [1] and < 4.00 in data set [2]. For the same molecule, in data set [3], the “Cellular uptake at 24 h” value came out at 0.14±0.01 nM/cell.
Take 2,3,5,6,8-Pentaphenyl-BODIPY [BODIPY 4]: the pIC50 in data set [1] was < 3.70; in data set [2], < 4.00. For the same molecule, the “Phototoxicity (in words)” value in data set [2] (light irradiation 1.5 J/cm^2, up to 100 μM) is given as “slight phototoxicity”. Also, the “Cellular uptake at 24 h” value in data set [3] was determined as 0.058±0.028 nM/cell. Also, the “Cellular uptake (in words)” value in data set [3] (10 μM) was “very low uptake; also recorded: accumulated the least”.
In the case of `COc1ccc(C2=[N+]3C(=C(c4ccc(C#N)cc4)c4cc(Cl)c(-c5ccc(OC)cc5)n4[B-]3(F)F)C=C2Cl)cc1` [BODIPY 6b, 8-(4-Cyanophenyl)-3,5-di(4-methoxyphenyl)-2,6-dichloro-BODIPY], the figures for the pIC50 in data set [1] and in data set [2] were < 3.70 and < 4.00, respectively. In addition, in data set [3], the “Cellular uptake at 24 h” value was 0.51±0.01 nM/cell. In data set [3] (10 μM), the “Cellular uptake (in words)” value was “higher cellular uptake; also recorded: highest cellular uptake”.
`COc1ccc(C2=CC3=C(c4ccc(C#N)cc4)c4cc(-c5ccc(C#N)cc5)c(-c5ccc(OC)cc5)n4[B-](F)(F)[N+]3=C2c2ccc(OC)cc2)cc1` [BODIPY 8, 8-(4-Cyanophenyl)-3,5-di(4-methoxyphenyl)-2-(4-methoxyphenyl)-6-(4-cyanophenyl)-BODIPY]: the figures for the pIC50 in data set [1] and in data set [2] were < 3.70 and < 4.00, respectively. Moreover, the “Time at which uptake plateau was reached” value in data set [3] (10 μM) came to 8 h. The “Cellular uptake at 24 h” value in data set [3] is 0.79±0.13 nM/cell. Also, the “Cellular uptake (in words)” value in data set [3] (10 μM) is “higher cellular uptake; also recorded: highest cellular uptake”.
As for “3,5,8-Triphenyl-2,6-dichloro-BODIPY [BODIPY 2]”, the pIC50 in data set [1] was < 3.70; in data set [2], < 4.00. For the same molecule, the “Cellular uptake at 24 h” value in data set [3] was found to be 1.2±0.10 nM/cell. Besides, in data set [3] (10 μM), the “Cellular uptake (in words)” value is “taken-up faster and more efficiently at all times investigated; also recorded: accumulated the most within cells after 24 hours”.
